Assay results collected from several papers.
Protocols differ between the studies behind these lines.
Target: cAMP-dependent protein kinase catalytic subunit PRKX (PRKX, Homo sapiens, UniProt P51817)
Residues used in one study (P51817 1-358): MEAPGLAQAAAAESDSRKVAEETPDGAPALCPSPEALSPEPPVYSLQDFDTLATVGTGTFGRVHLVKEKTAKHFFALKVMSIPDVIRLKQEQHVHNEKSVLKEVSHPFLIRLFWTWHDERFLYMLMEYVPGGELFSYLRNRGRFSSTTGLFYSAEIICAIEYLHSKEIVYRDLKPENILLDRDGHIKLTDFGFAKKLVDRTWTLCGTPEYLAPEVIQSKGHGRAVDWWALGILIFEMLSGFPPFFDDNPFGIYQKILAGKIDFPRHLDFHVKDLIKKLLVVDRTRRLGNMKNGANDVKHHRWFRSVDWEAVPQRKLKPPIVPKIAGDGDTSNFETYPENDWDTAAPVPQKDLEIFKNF

CC(C)(C)c1nc(-c2cccc(NS(=O)(=O)c3c(F)cccc3F)c2F)c(-c2ccnc(N)n2)s1
remaining activity (enzyme activity; inhibitor; radiometric; 1 µM): 77%

Cc1ccc(NC(=O)c2ccc(C)c(C(F)(F)F)c2)cc1C#Cc1nn(C2CCC(O)CC2)c2ncnc(N)c12 (centres unmarked)
remaining signal (cell-free assay; 10 µM): 105%

CC1=C(C#N)C(c2ccc3c(c2)c(NC(=O)c2ccccc2C)nn3C)C(C#N)=C(C)N1
remaining binding (cell-free assay; competition with immobilised ligand; 1 µM): 76%

CN1CC(Oc2cnc(C#N)cc2-c2ccn3nc(NC(=O)C4CC4)cc3c2)C1
inhibition (enzyme activity; inhibitor; 1 µM): 5%

CCN(CC)c1ccc(C2=NNC(=O)CC2C)cc1[N+](=O)[O-] (centres unmarked)
remaining activity (enzyme activity; inhibitor; 10 µM): 91%

Cc1cc(NC(=O)c2cccc(S(F)(F)(F)(F)F)c2)cc(-n2ccn3nc(-c4cccnc4)cc23)c1
remaining binding (cell-free assay; competition with immobilised ligand; 1 µM): 100%

Cc1ccc(C(=O)NCc2ccsc2)cc1C#Cc1cn(C(C)C)c2ncnc(N)c12
activity vs control (enzyme activity; inhibitor; 1 µM): 110%

NS(=O)(=O)c1cc(NC(=O)C2(c3ccccc3Cl)CC2)ccc1Oc1cccc(Cl)c1
remaining binding (cell-free assay; competition with immobilised ligand; 1 µM): 77%

CC/C(=N\NC(=O)NCc1cccc(O)c1)c1ccc(O)c(C)c1O
inhibition (enzyme activity; inhibitor; 0.1 µM): 81.9%

COc1cc2ncnc(Nc3ccc(Oc4ccccc4)cc3C)c2cc1OC
inhibition (enzyme activity; inhibitor; 1 µM): 6%

O=C(Nc1cnn(-c2csc(C(=O)NC3COC3)c2)c1)Nc1c(F)cccc1Cl
remaining activity (enzyme activity; inhibitor; 5 µM): 91.5%

Cc1ccc(NC(=O)c2ccc(CN3CCN(C)CC3)cc2)cc1Nc1nc(-c2cccnc2)cs1
remaining signal (cell-free assay; 0.5 µM): 99.5%

Cn1cnc(Br)c1C1=CN(c2ncnc3[nH]cnc23)CCS1
inhibition (enzyme activity; inhibitor; radiometric; 50 nM): 17.6%

CNC(=O)c1cc(Oc2ccc(NC(=O)Nc3ccc(Cl)c(C(F)(F)F)c3)cc2)ccn1
inhibition (enzyme activity; inhibitor; 0.3 µM): 8%

O=C1Nc2ccc(Cl)cc2C1=Cc1cc(Cl)c(O)c(Cl)c1
remaining signal (cell-free assay; 0.5 µM): 92.1%

CO[C@@H](C)c1c(Nc2ccc([C@H](N(C)C(=O)C3CCS(=O)(=O)CC3)C(F)(F)F)cc2)cnc2cc(Cl)nn12
remaining binding (cell-free assay; competition with immobilised ligand; 1 µM): 88%

Cc1cnc(NC2CCOCC2)nc1-n1cnc(C(=O)NC(CN)c2cc(F)cc(Cl)c2)c1 (centres unmarked)
remaining activity (enzyme activity; inhibitor; radiometric; 1 µM): 24%

C[C@@H](c1cccc(C#N)c1)n1cc(Cl)cc(C(N)=O)c1=N
remaining binding (cell-free assay; competition with immobilised ligand; 1 µM): 100%

CCCOc1ccc(OC)c(F)c1C(=O)c1ccc(C(=O)N[C@@H]2CNC[C@H]2NC(=O)c2ccc3[nH]ncc3c2)cc1
remaining activity (enzyme activity; inhibitor; 50 nM): 16%

O=C1NC(c2ccccn2)Sc2ccccc21 (centres unmarked)
remaining binding (cell-free assay; competition with immobilised ligand; 1 µM): 100%

O=C1NC(=O)c2cc(Nc3ccc(F)cc3)c(Nc3ccc(F)cc3)cc21
remaining signal (cell-free assay; 0.5 µM): 103%

CN(C)c1nccc(-c2cnc3ncccn23)n1
remaining binding (binding; 1 µM): 94%

C[C@@]1(Cc2ccc(C#N)cc2)C(=O)N(c2cc(Cl)cc(Cl)c2)c2ncc(C(=O)NC3(c4nc(C5CCC5)no4)CC3)n21
remaining binding (cell-free assay; competition with immobilised ligand; 1 µM): 100%

Cc1ccc(Nc2nccc(N(C)c3ccc4c(C)n(C)nc4c3)n2)cc1S(N)(=O)=O
inhibition (enzyme activity; inhibitor; 10 µM): 88%

O=C(Nc1cccnn1)N1CCC(=Cc2cccc(Oc3ccc(C(F)(F)F)cn3)c2)CC1
remaining binding (cell-free assay; competition with immobilised ligand; 1 µM): 87%

CCN(CC)CCNC(=O)c1c(C)[nH]c(/C=C2\C(=O)Nc3ccc(F)cc32)c1C
inhibition (enzyme activity; inhibitor; 10 µM): 15%
